This passage reports inhibition results from ChEMBL document CHEMBL1132415, “Domain-structured N1,N2-derivatized hydrazines as inhibitors of ribonucleoside diphosphate reductase: redox-cycling considerations” (J Med Chem, 1999).

Test [1] in a line: Inhibition of metalloenzyme Ribonucleoside diphosphate reductase. Further details: concentration or dose not given beside the values. The settings on record: concentration not given here. Put shortly:
(§1)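 RdR from excised subcutaneous sarcoma 180 tumors in male B6D2F3 mice; chelators supplied in DMF. Enzyme-started at 37 °C, stopped by boiling at 0, 10, 20 min. Cytidine/deoxycytidine separated by cellulose TLC, radioactivity scanned. Protein by BSA-standard method.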

A short description of test [2]: Activity against metalloenzyme Ribonucleoside diphosphate reductase was evaluated from a subcutaneously growing murine tumor (sarcoma 180) implanted in B6D2F3 male mice at 1.0 conc. Put shortly: as §1
Test [3] is described as follows: (§2) Activity against metalloenzyme Ribonucleoside diphosphate reductase was evaluated from a subcutaneously growing murine tumor (sarcoma 180) implanted in B6D2F3 male mice at 0.1 conc. Put shortly:
as §1

Test [4] in a line: (§3) Activity against metalloenzyme Ribonucleoside diphosphate reductase was evaluated from a subcutaneously growing murine tumor (sarcoma 180) implanted in B6D2F3 male mice at 0.01 conc. Put shortly: as §1
Test [5] can be described thus: as §2. The essentials: as §1
This is another data set of the same source.

Test [6] is described as follows: (§4) Activity against metalloenzyme Ribonucleoside diphosphate reductase was evaluated from a subcutaneously growing murine tumor (sarcoma 180) implanted in B6D2F3 male mice, in reference to hydroxy-urea at 0.1 conc.
Test [7] is described as follows: as §4. This is another data set of the same source.
Test [8] can be described thus: as §3. The essentials: as §1
This is another data set of the same source.

The nature of test [9]: Activity against metalloenzyme Ribonucleoside diphosphate reductase was evaluated from a subcutaneously growing murine tumor (sarcoma 180) implanted in B6D2F3 male mice at 0.002 conc. The essentials:
as §1

Test [10] is described as follows: Activity against metalloenzyme Ribonucleoside diphosphate reductase was evaluated from a subcutaneously growing murine tumor (sarcoma 180) implanted in B6D2F3 male mice at 0.02 conc. Put shortly:
as §1

The nature of test [11]: Activity against metalloenzyme Ribonucleoside diphosphate reductase was evaluated from a subcutaneously growing murine tumor (sarcoma 180) implanted in B6D2F3 male mice at 0.0002 conc. Put shortly: as §1
The nature of test [12]: Activity against metalloenzyme Ribonucleoside diphosphate reductase was evaluated from a subcutaneously growing murine tumor (sarcoma 180) implanted in B6D2F3 male mice at 0.033 conc. The essentials:
as §1

Test [13] in a line: Activity against metalloenzyme Ribonucleoside diphosphate reductase was evaluated from a subcutaneously growing murine tumor (sarcoma 180) implanted in B6D2F3 male mice at 0.0033 conc. The essentials:
as §1

A short description of test [14]: Activity against metalloenzyme Ribonucleoside diphosphate reductase was evaluated from a subcutaneously growing murine tumor (sarcoma 180) implanted in B6D2F3 male mice at 0.00033 conc. Put shortly: as §1
Test [15] is described as follows: Activity against metalloenzyme Ribonucleoside diphosphate reductase was evaluated from a subcutaneously growing murine tumor (sarcoma 180) implanted in B6D2F3 male mice at 0.027 conc. The essentials: as §1
A short description of test [16]: Activity against metalloenzyme Ribonucleoside diphosphate reductase was evaluated from a subcutaneously growing murine tumor (sarcoma 180) implanted in B6D2F3 male mice, in reference to hydroxy-urea at 0.033 conc.
Test [17] can be described thus: Activity against metalloenzyme Ribonucleoside diphosphate reductase was evaluated from a subcutaneously growing murine tumor (sarcoma 180) implanted in B6D2F3 male mice, in reference to hydroxy-urea at 0.007 conc.

Regarding “Copper(II) Chelate of 1-[Pyridoxylidene]-2-[3',5'-chloro-2'-pyridyl]hydrazine Sulfate”, the inhibition in test [1] was 81%; in [2], 85%; in test [3], 83%; in test [4] it was 37%.

`CC(=O)OCc1cnc(C)c(OC(C)=O)c1/C=N/Nc1ccccn1`: the inhibition in test [5] is 68%; in [6], 37%; in [3], 68%; in [7] it was 37%; in [4], 31%.

For `Cc1ncc(CO)c(/C=N/Nc2nc(Cl)c(Cl)c(Cl)c2Cl)c1O`, the inhibition in test [1] worked out at 72%; in test [5], 18%; in [2], 43%; in test [8] it was 25%.

As for `C[n+]1ccc(C(=O)N/N=C/c2cc(Cl)cc(Cl)c2O)cc1`, the inhibition in [8] amounted to 0%.

As for `CCOC(=O)C[n+]1ccc(C(=O)N/N=C/c2cc(Br)ccc2O)cc1`, the inhibition in test [1] turned out to be 81%; in test [8], 0%.

In turn, `COc1ccc(COC(=O)N/N=C/c2c(CO)cnc(C)c2O)cc1` came in with an inhibition in test [8] of 0%.

Consider `Cc1ncc(CO)c(/C=N/NC(=O)c2cc[n+](C)cc2)c1O`, for which the inhibition in test [8] was determined as 0%.

Turning to `CCOC(=O)C[n+]1ccc(C(=O)N/N=C/c2cc(Cl)ccc2O)cc1`, the inhibition turned out to be 81% in [1], 10% in test [9], 77% in test [10] and 18% in test [11].

In turn, `Cc1ncc(CO)c(/C=N/Nc2nnc(N/N=C/c3c(CO)cnc(C)c3O)c3ccccc23)c1O` showed an inhibition in test [4] of 0%.

On to `CCOC(=O)C[n+]1cc(CO)c(/C=N/Nc2ncccn2)c(O)c1C`, for which the inhibition in [1] turned out to be 72%; in test [2], 79%; in test [3], 76%; in test [8], 79%.

In [8], `Cc1c(O)c(/C=N/NC(=O)c2cc[n+](C)cc2)c(CO)c[n+]1C` showed an inhibition of 0%.

As to `Cc1ncc(CO)c(/C=N/Nc2[nH]cnc3ncnc2-3)c1O`, the inhibition in [1] turned out to be 81%; in test [12] it was 72%; in [13], 21%; in [14], 18%.

In the case of `Oc1c(Cl)cc(Cl)cc1/C=N/Nc1ccccn1`, the inhibition in test [1] was 82%; in test [12], 65%; in test [13], 34%; in [14], 12%.

On to `Cc1ncc(CO)c(/C=N/Nc2ncccn2)c1O`, for which the inhibition in test [1] and in test [2] was 78% each time.

Consider `Oc1ccc(Br)cc1/C=N/Nc1ccccn1`, for which the inhibition in test [8] was 0%.

Regarding “Copper(II) Chelate of 1-[Pyridoxylidene]-2-[5'-chloro-2'-pyridyl]hydrazine Sulfate”, the inhibition in [1] was found to be 81%; in test [2], 82%; in [3], 65%; in test [4] it was 27%.

Take `Cc1ncc(CO)c(/C=N/NC(=O)c2ccnc3ccccc23)c1O`: the inhibition in [1] turned out to be 81%; in test [15] it was 63%; in test [11] it was 11%.

Take `Cc1cc(O)nc(N/N=C/c2c(CO)cnc(C)c2O)n1`: the inhibition in test [1] was 15%; in test [2], 0%.

`CCOC(=O)C[n+]1cc(CO)c(/C=N/Nc2ccccn2)c(O)c1C` displayed an inhibition in [1] of 15%.

Take `Cc1c(O)c(/C=N/N=c2\ccccn2C)c(CO)c[n+]1C`: the figures for the inhibition in test [1] and in [8] were 81% and 0%, respectively.

With “1:2 Copper(II):1-[5'-Bromosalicylidene]-2-[N-(ethoxy-carbonylmethyl)isonicotinoyl]hydrazine Sulfate Complex”, the inhibition amounted to 72% in test [1], 71% in [2], 64% in test [3] and 35% in test [8].

For the compound “1:2 Copper(II):1-[5'-Bromosalicylidene]-2-[isonicotinoyl]-hydrazine Formate Complex”, the inhibition stood at 73% in test [1], 59% in test [2], 28% in test [3] and 22% in [8].

Consider `C[n+]1ccccc1N/N=C/c1cc(Cl)cc(Cl)c1O`, for which the inhibition turned out to be 58% in test [12], 34% in test [13], 8% in test [14] and 82% in test [16].

`Cc1ncc(CO)c(/C=N/Nc2ncc(Cl)cc2Cl)c1O`: the inhibition in test [1] was found to be 72%; in test [2], 83%; in test [4] it was 78%; in test [8], 79%.

Turning to `Cc1c(O)c(/C=N/Nc2ncccn2)c(CO)c[n+]1C`, the inhibition in test [1] turned out to be 15%.

In the case of `Cc1ncc(CO)c(/C=N/CC/N=C/c2c(CO)cnc(C)c2O)c1O`, the inhibition in [4] worked out at 0%.

Consider `CC(=O)OCc1cnc(C)c(OC(C)=O)c1/C=N/Nc1ncccn1`, for which the inhibition in [1] was found to be 73%; in test [5], 43%; in [2], 79%; in test [7] it was 37%; in [8] it was 24%.

“Copper(II)-Chelate of 1-[Pyridoxylidene]-2-[2'-pyrimidyl]-hydrazine Sulfate”: the inhibition in [1] worked out at 73%; in [2], 86%; in [6], 37%; in test [3], 78%; in [4], 38%.

As to `Cc1ncc(CO)c(/C=N/Nc2ccccn2)c1O`, the inhibition was found to be 15% in [17] and 72% in test [8].

As to `CC(=O)OCc1cnc(C)c(O)c1/C=N/Nc1ncccn1`, the inhibition in [4] was 30%.

One may read the inhibition as the relative decrease from the control value, in per cent.
